What was measured:
[1] = biological target: T1, C-C chemokine receptor type 1 (Homo sapiens, UniProt P32246); experiment: Inhibitory activity against human Chemokine receptor type 1 expressed in chinese hamster ovary cells; type: cell-based, CHO
T1 sequence (P32246 whole entry): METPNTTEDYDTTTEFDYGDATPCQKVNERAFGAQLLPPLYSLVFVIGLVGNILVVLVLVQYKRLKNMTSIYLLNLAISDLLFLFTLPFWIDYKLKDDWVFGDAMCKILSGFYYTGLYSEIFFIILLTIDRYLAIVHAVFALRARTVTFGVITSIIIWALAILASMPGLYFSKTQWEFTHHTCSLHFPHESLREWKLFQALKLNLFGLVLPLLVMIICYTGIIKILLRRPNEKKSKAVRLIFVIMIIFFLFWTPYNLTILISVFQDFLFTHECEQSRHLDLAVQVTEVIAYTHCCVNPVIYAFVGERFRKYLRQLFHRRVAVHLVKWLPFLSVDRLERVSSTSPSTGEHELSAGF

[2] = biological target: T2, C-C chemokine receptor type 3 (Homo sapiens, UniProt P51677); experiment: Inhibitory activity against recombinant human Chemokine receptor type 3 (CCR3) expressed in chinese hamster ovary cells; type: cell-based, CHO
T2 sequence (P51677 whole entry): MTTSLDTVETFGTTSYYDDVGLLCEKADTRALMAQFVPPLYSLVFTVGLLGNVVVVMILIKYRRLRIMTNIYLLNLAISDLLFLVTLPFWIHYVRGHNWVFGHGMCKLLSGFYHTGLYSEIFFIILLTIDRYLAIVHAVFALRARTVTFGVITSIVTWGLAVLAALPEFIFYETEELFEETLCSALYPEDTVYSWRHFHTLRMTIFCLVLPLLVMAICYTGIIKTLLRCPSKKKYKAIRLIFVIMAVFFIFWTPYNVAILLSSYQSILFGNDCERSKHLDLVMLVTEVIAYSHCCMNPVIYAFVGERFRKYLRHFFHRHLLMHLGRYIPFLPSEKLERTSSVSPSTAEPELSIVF
Method in brief: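 CHO cells transfected with human CCR3, 5×10^5 per well, incubated 30 min at room temperature with 150 pM (final) 125I-labeled human eotaxin and compound. Binding buffer: RPMI 1640 with 0.5% BSA, 20 mM HEPES, 5 mM MgCl2. Filtration on protamine-treated filter plates, washed with binding buffer plus 0.5 M NaCl, filter counted. Nonspecific binding defined with 100 nM eotaxin. Percent inhibition taken against compound-free total binding. IC50 values are the mean of usually three determinations.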

Row | Structure (SMILES) | IC50 [1] [nM] | IC50 [2] [nM]
1 | CC(C)(C)NC(=O)NCC(CCCN1CCC(O)(c2ccc(Cl)cc2)CC1)(c1ccccc1)c1ccccc1 | 71 | 3000
2 | O=C(Nc1ccc(F)cc1)Nc1ccccc1CCN1CCC(Cc2ccc(F)cc2)CC1 |  | 35
3 | Fc1ccc(CCCN2CCC3C(C2)c2cccc4c2N3CC4)cc1 (stereo not drawn) |  | 1000
4 | N#Cc1cccc(NC(=O)Nc2cc(CO)ccc2CN2CCC(Cc3ccccc3)CC2)c1 |  | 114
5 | N#Cc1cccc(NC(=O)Nc2ccc(CO)cc2CN2CCC(Cc3ccc(F)cc3)CC2)c1 |  | 55
6 | O=C(Nc1ccc2c[nH]nc2c1)Nc1ccccc1CN1CCC(Cc2ccccc2)CC1 | > 10000 | 450
7 | N#Cc1cccc(NC(=O)Nc2ccccc2CN2CCC(Cc3ccc(F)cc3)CC2)c1 |  | 310
8 | N#Cc1cccc(NC(=O)Nc2ccccc2C(O)CN2CCC(Cc3ccccc3)CC2)c1 (stereo not drawn) | > 10000 | 49
9 | O=C(Nc1ccccc1)Nc1ccccc1C(O)CN1CCC(Cc2ccccc2)CC1 (stereo not drawn) |  | 249
10 | CN(C)CCNC(=O)NCC(CCCN1CCC(O)(c2ccc(Cl)cc2)CC1)(c1ccccc1)c1ccccc1 | 67 | 2230
11 | N#Cc1cccc(NC(=O)Nc2c(CN3CCC(Cc4ccc(F)cc4)CC3)ccc3ccccc23)c1 |  | 529
12 | COC(=O)c1cccc(NC(=O)Nc2ccccc2)c1CN1CCC(Cc2ccc(F)cc2)CC1 |  | 9
13 | N#CC(CCCN1CCC(O)(c2ccc(Cl)cc2)CC1)(c1ccccc1)c1ccccc1 [BERLEX COMPOUND] | 630 | 9000
14 | N#Cc1cccc(NC(=O)Nc2cccc(C(N)=O)c2CN2CCC(Cc3ccc(F)cc3)CC2)c1 |  | 3
15 | O=C(Nc1cc(F)ccc1F)Nc1ccccc1CN1CCC(c2ccccc2)CC1 |  | 11000
16 | O=C(NCCc1ccc(F)cc1)Nc1ccccc1CN1CCC(Cc2ccccc2)CC1 |  | 3800
17 | COc1cccc(NC(=O)Nc2cc3c(cc2CN2CCC(Cc4ccc(F)cc4)CC2)OCO3)c1 |  | 141
18 | O=C(NCCN1CCCCC1)NCC(CCCN1CCC(O)(c2ccc(Cl)cc2)CC1)(c1ccccc1)c1ccccc1 | 360 | 2200
19 | N#Cc1cccc(NC(=O)Nc2cc3c(cc2CN2CCC(Cc4ccc(F)cc4)CC2)OCO3)c1 |  | 85
20 | O=C(NCC(c1ccccc1)c1ccccc1)Nc1ccccc1CN1CCC(C(=O)c2ccccc2)CC1 |  | 3900
21 | CC(=O)c1cccc(NC(=O)Nc2cc3c(cc2C[N+]2(C)CCC(Cc4ccc(F)cc4)CC2)OCO3)c1 (stereo not drawn) |  | 1
22 | O=C(NCc1ccc2c(c1)OCO2)Nc1ccccc1CN1CCC(Cc2ccccc2)CC1 |  | 1750
23 | N#CC(CCCN1CCN(Cc2ccccc2)CC1)(c1ccccc1)c1ccccc1 | > 50000 | 14100
24 | COc1cccc(NC(=O)Nc2ccccc2CN2CCC(Cc3ccccc3)CC2)c1 | > 10000 | 600
25 | CC1C2=C(CC=CC2)C(=O)N1CC1CCN(CCc2ccccc2)CC1 (stereo not drawn) |  | 12000
26 | O=C(NCCCO)NC(Cc1ccccc1)c1ccccc1 (stereo not drawn) |  | 50000

Row | Structure (SMILES) | IC50 [1] [nM] | IC50 [2] [nM]
27 | O=C(NCCCO)NCC(CCCN1CCC(O)(c2ccc(Cl)cc2)CC1)(c1ccccc1)c1ccccc1 | 31 | 2350
28 | COc1cccc(NC(=O)Nc2ccccc2C(O)CN2CCC(Cc3ccccc3)CC2)c1 (stereo not drawn) | > 10000 | 81
29 | O=C(NCc1ccccc1)Nc1ccccc1CN1CCC(Cc2ccccc2)CC1 | > 10000 | 3400
30 | O=C(Nc1ccccc1)Nc1ccccc1CN1CCC(Cc2ccc(F)cc2)CC1 |  | 361
31 | COC(=O)c1cccc(NC(=O)Nc2cccc(C#N)c2)c1CN1CCC(Cc2ccc(F)cc2)CC1 |  | 7
32 | O=C(NCC(CCCN1CCC(O)(c2ccc(Cl)cc2)CC1)(c1ccccc1)c1ccccc1)NC1CCN(Cc2ccccc2)CC1 | 310 | 1620
33 | COc1cccc(NC(=O)Nc2ccccc2C(O)CN2CCC(Cc3ccc(F)cc3)CC2)c1 (stereo not drawn) |  | 21
34 | CC(C)NC(=O)NCC(CCCN1CCC(O)(c2ccc(Cl)cc2)CC1)(c1ccccc1)c1ccccc1 | < 780 | 6100
35 | COc1ccc(NC(=O)NCc2ccccc2CN2CCC(Cc3ccccc3)CC2)cc1 |  | 1300
36 | O=C(NCCCO)Nc1ccccc1CN1CCC(Cc2ccccc2)CC1 | > 10000 | 2600
37 | O=C(NCC(CCCN1CCC(O)(c2ccc(Cl)cc2)CC1)(c1ccccc1)c1ccccc1)Nc1ccncc1 | 167 | 3500
38 | COc1cccc(NC(=O)Nc2ccccc2CCN2CCC(Cc3ccccc3)CC2)c1 | > 10000 | 180
39 | COc1ccc(NC(=O)NCC(CCCN2CCC(O)(c3ccc(Cl)cc3)CC2)(c2ccccc2)c2ccccc2)cc1 | 780 | 7600
40 | COC(=O)c1ccc(NC(=O)Nc2cccc(OC)c2)c(CN2CCC(Cc3ccc(F)cc3)CC2)c1 |  | 64
41 | COC(=O)c1cccc(NC(=O)Nc2cccc(OC)c2)c1CN1CCC(Cc2ccc(F)cc2)CC1 |  | 11
42 | c1ccc(CCN2CCC(Cc3ccccc3)CC2)cc1 | > 50000 | 7100
43 | COc1cccc(NC(=O)NCc2ccccc2CN2CCC(Cc3ccccc3)CC2)c1 |  | 2400
44 | O=C(Nc1ccccc1)Nc1cccc(C(=O)O)c1CN1CCC(Cc2ccc(F)cc2)CC1 |  | 17
45 | NCC(CCCN1CCC(O)(c2ccc(Cl)cc2)CC1)(c1ccccc1)c1ccccc1 | 760 | 12000
46 | N#Cc1cccc(NC(=O)Nc2ccccc2CCN2CCC(Cc3ccc(F)cc3)CC2)c1 |  | 14
47 | O=C(NCC(c1ccccc1)c1ccccc1)Nc1ccccc1CN1CCC(Cc2ccccc2)CC1 |  | 2650
48 | O=C(NCC(CCCN1CCC(O)(c2ccc(Cl)cc2)CC1)(c1ccccc1)c1ccccc1)Nc1ccccc1 | < 780 | 9800
49 | c1ccc(CCCCN2CCN(Cc3ccccc3)CC2)cc1 |  | 8400
50 | COc1cccc(NC(=O)Nc2ccc(CO)cc2CN2CCC(Cc3ccc(F)cc3)CC2)c1 |  | 47
51 | OC1(c2ccc(Cl)cc2)CCN(CCCCc2ccccc2)CC1 |  | 14500
52 | COc1cccc(NC(=O)Nc2ccccc2CCN2CCC(Cc3ccc(F)cc3)CC2)c1 |  | 11

Row | Structure (SMILES) | IC50 [1] [nM] | IC50 [2] [nM]
53 | N#Cc1cccc(NC(=O)Nc2ccc(O)cc2CN2CCC(Cc3ccccc3)CC2)c1 |  | 277
54 | O=C(NCCc1ccc(F)cc1)Nc1ccccc1CN1CCN(Cc2ccccc2)CC1 |  | 9200
55 | COC(=O)c1ccc(NC(=O)Nc2cccc(C(C)=O)c2)c(CN2CCC(Cc3ccc(F)cc3)CC2)c1 |  | 42
56 | N#Cc1cccc(NC(=O)NCc2ccccc2CN2CCC(Cc3ccccc3)CC2)c1 |  | 2800
57 | C[N+]1(Cc2cc3c(cc2NC(=O)Nc2cccc(C#N)c2)OCO3)CCC(Cc2ccccc2)CC1 (stereo not drawn) |  | 11
58 | CC(=O)c1cccc(NC(=O)Nc2cc3c(cc2CN2CCC(Cc4ccccc4)CC2)OCO3)c1 |  | 228
59 | O=C(Nc1ccccc1)Nc1cccc(CO)c1CN1CCC(Cc2ccc(F)cc2)CC1 |  | 53
60 | COc1cccc(NC(=O)Nc2cc(CO)ccc2CN2CCC(Cc3ccccc3)CC2)c1 |  | 360
61 | O=C(Cc1ccc(F)cc1)Nc1ccccc1CCN1CCC(Cc2ccc(F)cc2)CC1 |  | 153
62 | COC(=O)c1ccc(NC(=O)Nc2cccc(C#N)c2)c(CN2CCC(Cc3ccc(F)cc3)CC2)c1 |  | 67
63 | N#Cc1cccc(NC(=O)Nc2ccccc2C(O)CN2CCC(Cc3ccc(F)cc3)CC2)c1 (stereo not drawn) |  | 11
64 | COC(=O)c1ccc(CN2CCC(Cc3ccccc3)CC2)c(NC(=O)Nc2cccc(OC)c2)c1 |  | 777
65 | O=C(Nc1cccc(CN2CCC(Cc3ccccc3)CC2)c1)Nc1ccc2[nH]ncc2c1 |  | 620
66 | CC(=O)c1cccc(NC(=O)Nc2ccccc2CN2CCC(Cc3ccc(F)cc3)CC2)c1 |  | 125
67 | C[N+]1(Cc2cc(O)ccc2NC(=O)Nc2cccc(C#N)c2)CCC(Cc2ccccc2)CC1 (stereo not drawn) |  | 21
68 | O=C(NCc1ccc2c(c1)OCO2)Nc1ccccc1CN1CCC(C(=O)c2ccccc2)CC1 |  | 7350
69 | O=C(Nc1ccc2[nH]ncc2c1)Nc1cc2c(cc1CN1CCC(Cc3ccccc3)CC1)OCO2 |  | 260
70 | O=C(Nc1ccccc1)Nc1ccccc1C(O)CN1CCC(Cc2ccc(F)cc2)CC1 (stereo not drawn) |  | 24
71 | CC(=O)c1cccc(NC(=O)Nc2cc3c(cc2CN2CCC(Cc4ccc(F)cc4)CC2)OCO3)c1 |  | 40
72 | C[N+]1(Cc2cc3c(cc2NC(=O)Nc2cccc(C#N)c2)OCO3)CCC(Cc2ccc(F)cc2)CC1 (stereo not drawn) |  | 2
73 | N#Cc1cccc(NC(=O)Nc2ccc(C(N)=O)cc2CN2CCC(Cc3ccc(F)cc3)CC2)c1 |  | 8
74 | O=C1CC2(CCc3ccccc32)C(=O)N1CC1CCN(CCc2ccccc2)CC1 (stereo not drawn) |  | 2000
75 | O=C(Nc1cccc(CN2CCC(Cc3ccccc3)CC2)c1)NC1CCN(Cc2ccccc2)CC1 |  | 3700
76 | N#Cc1cccc(NC(=O)Nc2cc3c(cc2CN2CCC(Cc4ccccc4)CC2)OCO3)c1 |  | 237
77 | O=C(Nc1cc(F)ccc1F)Nc1ccccc1CN1CCC(C(=O)c2ccccc2)CC1 |  | 4650
78 | N#Cc1cccc(NC(=O)Nc2cccc(CN3CCC(Cc4ccccc4)CC3)c2)c1 |  | 450

Source: ChEMBL document CHEMBL1135587, “Discovery and structure-activity relationship of N-(ureidoalkyl)-benzyl-piperidines as potent small molecule CC chemokine receptor-3 (CCR3) antagonists” (J Med Chem, 2002)
